Measured values of several laboratories.
Compare with care: the assays were run in different laboratories.
HLA class I histocompatibility antigen, B alpha chain: HLA class I histocompatibility antigen, B alpha chain (Homo sapiens, UniProt P01889)
PLK1 polo-box: Serine/threonine-protein kinase PLK1, polo-box (PLK1, Homo sapiens, UniProt P53350)
HTR2C: 5-hydroxytryptamine receptor 2C (HTR2C, Homo sapiens, UniProt P28335)

CC[C@H](C)[C@H](NC(=O)[C@@H](NC(=O)[C@H](CCCCN)NC(=O)[C@H](Cc1c[nH]cn1)NC(=O)[C@H](Cc1ccc(O)cc1)NC(=O)[C@H](CCSC)NC(=O)[C@@H](N)CCCNC(=N)N)C(C)C)C(=O)N[C@H](C(=O)N[C@@H](Cc1ccccc1)C(=O)O)[C@@H](C)O has an IC50 of 1750 nM (HLA class I histocompatibility antigen, B alpha chain; cell-free assay).
With CC[C@H](C)[C@H](NC(=O)[C@@H](N)CCC(=O)O)C(=O)N[C@@H](C)C(=O)N1CCC[C@H]1C(=O)N[C@H](C(=O)N[C@@H](CC(C)C)C(=O)N[C@@H](Cc1c[nH]cn1)C(=O)N[C@@H](CO)C(=O)N[C@H](C(=O)O)[C@@H](C)OP(=O)(O)O)C(C)C the Kd was 27.2 nM (PLK1 polo-box; binding, MST; pH 8).
With COc1cc(C(F)(F)F)c(OC)cc1C1CCCNC1 (stereo not shown) the EC50 was 71 nM (HTR2C; calcium signal, agonist).
For CSCC[C@H](NC(=O)[C@H](CO)NC(=O)[C@H](CC(C)C)NC(=O)[C@H](CO)NC(=O)[C@H](Cc1c[nH]cn1)NC(=O)CNC(=O)[C@H](Cc1ccc(O)cc1)NC(=O)[C@H](CC(C)C)NC(=O)[C@@H](N)CCCNC(=N)N)C(=O)O, the IC50 was 583 nM (HLA class I histocompatibility antigen, B alpha chain; cell-free assay).
With CC[C@H](C)[C@H](NC(=O)[C@@H]1CCCN1C(=O)[C@H](CCC(=O)O)NC(=O)[C@H](CC(C)C)NC(=O)[C@@H](N)C(C)C)C(=O)N[C@@H](CC(C)C)C(=O)N[C@@H](Cc1c[nH]cn1)C(=O)N[C@@H](CO)C(=O)N[C@H](C(=O)O)[C@@H](C)OP(=O)(O)O the Kd was 13.7 nM (PLK1 polo-box; binding, MST; pH 8).
For COc1cc2c(cc1OC)CN(CCc1ccc(NC(=O)c3cccc4c(=O)c5cccc(OC)c5[nH]c34)cc1)CC2, the Ki was 94 nM (HTR2C; cell-free assay).
With Nc1ncnc2c1ncn2[C@@H]1O[C@H](C[C@@H](N)CC[C@H](N)C(=O)O)[C@@H](O)[C@H]1O the IC50 was 9020 nM (mRNA cap guanine-N(7) methyltransferase (RNMT, Homo sapiens, UniProt O43148); enzyme activity, inhibitor).
With COc1cc2c3c(c1OC)-c1c(OC)ccc(Cl)c1CC3N(C)CC2 (racemic) the Ki was 792 nM (HTR2C; cell-free assay, radioligand).
N#CC(C#N)=Cc1ccc([N+](=O)[O-])c(O)c1 has a Kd of over 50000 nM (Casein kinase I isoform delta (CSNK1D, Homo sapiens, UniProt P48730); binding, SPR).
CC(C)C[C@H](NC(=O)[C@@H]1CCCN1C(=O)[C@H](Cc1c[nH]c2ccccc12)NC(=O)[C@H](CC(=O)O)NC(=O)[C@H](Cc1ccc(O)cc1)NC(=O)[C@@H](NC(=O)[C@@H](N)Cc1ccc(O)cc1)C(C)C)C(=O)N[C@H](C(=O)N[C@@H](Cc1ccccc1)C(=O)O)[C@@H](C)O gave an IC50 of 24200 nM (HLA class I histocompatibility antigen, B alpha chain; cell-free assay).
With CCCC(NCCc1cc(OC)c(C#N)cc1OC)c1ccccc1O (stereo not shown) the EC50 was 7900 nM (HTR2C; calcium signal, agonist).
COc1cc2c(cc1OC)-c1c(OC)c(OC)cc3c1[C@H](C2)N(C)CC3 gave a Ki of 216 nM (5-hydroxytryptamine receptor 2B (HTR2B, Homo sapiens, UniProt P41595); ligand displacement, radioligand).
CC(C)C[C@H](NC(=O)[C@H](CCC(N)=O)NC(=O)[C@H](CCCNC(=N)N)NC(=O)[C@H](CO)NC(=O)[C@H](Cc1ccc(O)cc1)NC(=O)[C@H](CC(C)C)NC(=O)[C@@H](N)CCCNC(=N)N)C(=O)N[C@@H](Cc1c[nH]cn1)C(=O)N[C@@H](Cc1ccccc1)C(=O)O has an IC50 of 7670 nM (HLA class I histocompatibility antigen, B alpha chain; cell-free assay).
COc1cc(CCNC(c2ccccc2O)C2CC2)c(OC)cc1C#N (stereo not shown) has an EC50 of over 10000 nM (HTR2C; calcium signal, agonist).
The IC50 of CC[C@H](C)[C@H](NC(=O)[C@H](Cc1ccccc1)NC(=O)[C@@H]1CCCN1C(=O)CNC(=O)[C@H](Cc1ccc(O)cc1)NC(=O)[C@H](CCSC)NC(=O)[C@@H](N)CCCNC(=N)N)C(=O)N[C@@H](Cc1c[nH]cn1)C(=O)N[C@@H](Cc1ccccc1)C(=O)O is reported as 31400 nM (HLA class I histocompatibility antigen, B alpha chain; cell-free assay).
c1cncc([C@@H]2CCCN2)c1 gave a Ki of 1300 nM (Neuronal acetylcholine receptor; alpha3/beta4 (Rattus norvegicus, UniProt P04757+P12392); cell-free assay, radioligand).
